Results on six compounds are retold here after ChEMBL document CHEMBL3739417, “Synthesis and biological evaluation of novel 4,5-disubstituted 2H-1,2,3-triazoles as cis-constrained analogues of combretastatin A-4” (2015).

Holding throughout (type): functional
Assay [1] relates to M14. The experiment in a line: Growth inhibition of human M14 cells after 48 hrs by sulforhodamine B assay. As to conditions: M14, 48 h; for CC50: read-out: LD50 (the source's name). In a few lines:
(§1)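 NCI-60 panel screen by SRB assay (Rubinstein method). Percentage growth taken from optical density of SRB colour, read before and 48 hrs after exposure to compound or vehicle control. All analogues first screened at 10^-5 M. Analogues giving 60% growth inhibition at that level in at least eight lines then went to a five-concentration dose-response study.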

Assay [2] is described as follows: Growth inhibition of human SF539 cells after 48 hrs by sulforhodamine B assay. As to conditions: SF-539, 48 h; for LC50 (concentration giving 50% cell kill): read-out: LD50. In a few lines:
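NCI-60 sulforhodamine B screen. Compounds were first tested at a single dose of 10⁻⁵ M; hits, defined as ≥60% growth inhibition in at least eight lines, went on to a five-concentration dose–response. SRB optical density was read before and 48 h after exposure to compound or vehicle. Percentage growth was calculated from OD.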

The nature of assay [3]: Growth inhibition of human MOLT4 cells after 48 hrs by sulforhodamine B assay. As to conditions: MOLT-4, 48 h; for CC50: read-out: LD50 (the source's name). In a few lines:
as §1

Assay [4] deals with SK-MEL-5. The experiment in a line: Growth inhibition of human SK-MEL-5 cells after 48 hrs by sulforhodamine B assay. As to conditions: SK-MEL-5, 48 h; for CC50: read-out: LD50 (the source's name). A digest of the protocol:
as §1

The nature of assay [5]: Growth inhibition of human UACC62 cells after 48 hrs by sulforhodamine B assay. As to conditions: UACC-62, 48 h; for CC50: read-out: LD50 (the source's name). In a few lines: as §1
Assay [6] has as its system 786-0. The experiment in a line: Growth inhibition of human 786-0 cells after 48 hrs by sulforhodamine B assay. As to conditions: 786-0, 48 h; for LC50 (concentration killing 50% of cells): read-out: LD50. In a few lines:
as §1

Assay [7] can be described thus: Growth inhibition of human Hs 578T cells after 48 hrs by sulforhodamine B assay. The following applies: for CC50: read-out: LD50 (the source's name). A digest of the protocol:
as §1

The subject of assay [8] is SK-MEL-28. The experiment in a line: Growth inhibition of human SK-MEL-28 cells after 48 hrs by sulforhodamine B assay. The following applies: SK-MEL-28, 48 h; for CC50: read-out: LD50 (the source's name). A digest of the protocol:
as §1

Assay [9] can be described thus: Growth inhibition of human OVCAR4 cells after 48 hrs by sulforhodamine B assay. As to conditions: OVCAR-4, 48 h; for LC50 (concentration killing 50% of cells): read-out: LD50. In a few lines:
as §1

Turning to `COc1ccc(-c2n[nH]nc2-c2cc(OC)cc(OC)c2)cc1`, the GI50 in assay [1] is below 0.01 µM; in assay [2] it was 0.014 µM; in assay [3], 0.048 µM; in assay [4], 0.027 µM; in [5], below 0.01 µM; in [6], 0.015 µM. Besides, the 50% growth inhibitory concentration (GI50) in assay [7] was found to be 0.041 µM. The CC50 in assay [1], in assay [3], in [4], in [5] and in [7] was above 100 µM in each case. Besides, the LC50 (concentration giving 50% cell kill) in assay [2] is above 100 µM. Further, in assay [6], the LC50 (concentration killing 50% of cells) was above 100 µM.
With `COc1cc(-c2n[nH]nc2-c2ccc3ccccc3n2)cc(OC)c1OC`, the GI50 is 0.022 µM in assay [1]; 0.02 µM in assay [2]; 0.068 µM in [3]; above 100 µM in assay [8]; 0.013 µM in [4]; 0.157 µM in assay [5]. Also, the results for the GI50 in assay [9] and in assay [6] were 0.077 µM and 0.043 µM, respectively. Further, the CC50 in assay [1], in assay [3], in [8], in [4] and in assay [5] was above 100 µM each time. Besides, the LC50 (concentration giving 50% cell kill) in assay [2] is above 100 µM. Further, the LC50 (concentration killing 50% of cells) in [9] and in assay [6] was above 100 µM in each case.
Consider `COc1ccc(-c2nn[nH]c2-c2cc(OC)c(OC)c(OC)c2)cc1`, for which the GI50 in assay [1] was below 0.01 µM; in assay [2], below 0.01 µM; in [3] it was 0.012 µM; in assay [4] it was below 0.01 µM; in assay [9], below 0.01 µM; in assay [6], below 0.01 µM. For the same compound, in [7], the GI50 was below 0.01 µM. For the same compound, the CC50 in [1], in assay [3], in assay [4] and in assay [7] was above 100 µM throughout. In addition, the TGI in assay [2] was below 0.01 µM. In assay [2], the LC50 (concentration giving 50% cell kill) is above 100 µM. Further, the LC50 (concentration killing 50% of cells) in assay [9] and in assay [6] was above 100 µM in each case.
Take `COc1cc(-c2n[nH]nc2-c2ccc3c(c2)OCCO3)cc(OC)c1OC`: the GI50 was below 0.01 µM in assay [1]; below 0.01 µM in assay [2]; 0.04 µM in assay [3]; above 100 µM in [8]; below 0.01 µM in assay [4]; above 100 µM in [5]. Besides, the values for the GI50 in assay [9], in assay [6] and in assay [7] were 0.034 µM, below 0.01 µM and 0.668 µM, respectively. Further, the CC50 in assay [1], in assay [3], in assay [8], in [4], in assay [5] and in assay [7] was above 100 µM in each case. In addition, in assay [2], the LC50 (concentration giving 50% cell kill) is above 100 µM. Also, the LC50 (concentration killing 50% of cells) in assay [9] and in [6] was above 100 µM in each case.
For `Clc1ccc(-c2n[nH]nc2-c2ccccn2)c(Cl)c1`, the GI50 in assay [1] was determined as 14.3 µM; in [3], 4.23 µM; in assay [8], 5.39 µM; in assay [4], 7.89 µM; in [5] it was 3.35 µM; in assay [9], 3.04 µM. Also, the GI50 is 2.75 µM in assay [6] and 11.6 µM in assay [7]. The CC50 in assay [1], in [3], in [8], in assay [4], in assay [5] and in [7] was above 100 µM each time. Further, the LC50 (concentration killing 50% of cells) in assay [9] and in assay [6] was above 100 µM in each case.
On to `COc1cc(-c2n[nH]nc2-c2ccc3c(c2)OCO3)cc(OC)c1OC`, for which the GI50 is 0.18 µM in assay [2]; 0.57 µM in assay [3]; 0.24 µM in assay [8]; above 100 µM in assay [4]; above 100 µM in assay [5]; 0.08 µM in assay [9]. Further, the GI50 in assay [6] amounted to 0.62 µM; in assay [7] it was 0.44 µM. Besides, in assay [2], the LC50 (concentration giving 50% cell kill) is above 100 µM. Moreover, the CC50 in [3], in assay [8], in [4], in assay [5] and in assay [7] was above 100 µM throughout. The LC50 (concentration killing 50% of cells) in assay [9] and in assay [6] was above 100 µM throughout.
